Laboratory results: ChEMBL document CHEMBL1240483, “Novel N-phenyl dichloroacetamide derivatives as anticancer reagents: design, synthesis and biological evaluation” (Eur J Med Chem, 2010)

Tests used:
[1] = test system: A549; test: Anticancer activity against human A549 cells after 72 hrs by MTT assay; assay type: functional, cell-based; settings: A549, 72 h
Method in brief: (§1)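 Cells seeded at 3000/well and grown 24 h: A549 in F12-K, BGC-823, KB and BEL-7402 in RPMI 1640, all with 10% FBS at 37 °C in 5% CO2. Drug added at 10 concentrations from 4×10^-4 to 1×10^-7 M and incubated 72 h. MTT added for 4 h at 37 °C, then SDS/isobutanol/HCl lysis overnight. A570 read. IC50 from three independent tests.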

[2] = test system: Bel-7402; test: Anticancer activity against human Bel7402 cells after 72 hrs by MTT assay; assay type: functional, cell-based; settings: Bel-7402, 72 h; method in brief: as §1
[3] = Toxicity in intragastrically administered Kunming mouse after 14 days; assay type: organism-based; settings: in vivo, po
[4] = test system: BGC-823; test: Anticancer activity against human BGC823 cells after 72 hrs by MTT assay; assay type: functional, cell-based; settings: BGC-823, 72 h; method in brief: as §1
[5] = test system: KB; test: Anticancer activity against human KB cells after 72 hrs by MTT assay; assay type: functional, cell-based; method in brief: as §1
[6] = test system: A549; test: Induction of apoptosis in human A549 cells assessed as early apoptotic cells at 30 uM after 24 hrs by annexin-V/propidium iodide based FACS analysis; assay type: functional
Method in brief: (§2)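 A549 cells (F12-K, 10% FBS, 37 °C, 5% CO2) treated at 0, 10, 15 or 30 μM for 24 or 48 h, then trypsinized and resuspended in PBS. Stained with Annexin V-FITC/PI kit and analysed by flow cytometry. Early apoptotic cells counted in the Q4 quadrant.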

[7] = test system: A549; test: Induction of apoptosis in human A549 cells assessed as early apoptotic cells at 15 uM after 24 hrs by annexin-V/propidium iodide based FACS analysis; assay type: functional; method in brief: as §2
[8] = test system: A549; test: Induction of apoptosis in human A549 cells assessed as early apoptotic cells at 10 uM after 24 hrs by annexin-V/propidium iodide based FACS analysis; assay type: functional; method in brief: as §2
[9] = test system: A549; test: Induction of apoptosis in human A549 cells assessed as early apoptotic cells at 30 uM after 48 hrs by annexin-V/propidium iodide based FACS analysis; assay type: functional; method in brief: as §2
[10] = test system: A549; test: Induction of apoptosis in human A549 cells assessed as early apoptotic cells at 15 uM after 48 hrs by annexin-V/propidium iodide based FACS analysis; assay type: functional; method in brief: as §2
[11] = test system: A549; test: Induction of apoptosis in human A549 cells assessed as early apoptotic cells at 10 uM after 48 hrs by annexin-V/propidium iodide based FACS analysis; assay type: functional; method in brief: as §2
[12] = test system: A549; test: Induction of apoptosis in human A549 cells assessed as late apoptotic cells at 30 uM after 24 hrs by annexin-V/propidium iodide based FACS analysis; assay type: functional
Method in brief: (§3)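 A549 cells grown in F12-K with 10% FBS at 37 °C under 5% CO2. Exposed for 24 or 48 h to 0, 10, 15 or 30 μM, then trypsinized, pelleted and stained with Annexin V-FITC/PI for flow cytometry. Late apoptotic cells taken as the Q2 quadrant.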

[13] = test system: A549; test: Induction of apoptosis in human A549 cells assessed as late apoptotic cells at 15 uM after 24 hrs by annexin-V/propidium iodide based FACS analysis; assay type: functional; method in brief: as §3
[14] = test system: A549; test: Induction of apoptosis in human A549 cells assessed as late apoptotic cells at 10 uM after 24 hrs by annexin-V/propidium iodide based FACS analysis; assay type: functional; method in brief: as §3
[15] = test system: A549; test: Induction of apoptosis in human A549 cells assessed as late apoptotic cells at 30 uM after 48 hrs by annexin-V/propidium iodide based FACS analysis; assay type: functional; method in brief: as §3
[16] = test system: A549; test: Induction of apoptosis in human A549 cells assessed as late apoptotic cells at 15 uM after 48 hrs by annexin-V/propidium iodide based FACS analysis; assay type: functional; method in brief: as §3
[17] = test system: A549; test: Induction of apoptosis in human A549 cells assessed as late apoptotic cells at 10 uM after 48 hrs by annexin-V/propidium iodide based FACS analysis; assay type: functional; method in brief: as §3

SMILES | IC50 [1] | IC50 [2] | IC50 [4] | IC50 [5] | other results
O=C(Nc1cccc(Cl)c1)C(Cl)Cl | 14.8 µM | 44.5 µM |  |  | LD50 at 336 h [3]: 4550 mg/kg
O=C(Nc1ccc([N+](=O)[O-])cc1)C(Cl)Cl | 34.4 µM | 29.5 µM | 190 µM | 60.6 µM | 
O=C(Nc1cccc(C(F)(F)F)c1)C(Cl)Cl | 12.2 µM | 5.97 µM | 143 µM | 8.86 µM | 
O=C(Nc1ccc(I)cc1)C(Cl)Cl | 12.5 µM | 11.9 µM | 222 µM | 66.2 µM | 
O=C(Nc1ccccc1Cl)C(Cl)Cl | 50.1 µM |  |  |  | 
O=C([O-])C(Cl)Cl.[Na+] [SODIUM DICHLOROACETATE] | 1010 µM | 860 µM | 1050 µM | 1420 µM | 
O=C(Nc1cccc(OC(F)(F)F)c1)C(Cl)Cl | 15.1 µM | 10.3 µM | 142 µM | 7.41 µM | 
O=C(Nc1ccc(SC(F)(F)F)cc1)C(Cl)Cl | 10.6 µM | 3.61 µM | 203 µM | 2.08 µM | 
COc1ccc(NC(=O)C(Cl)Cl)cc1 | 80.9 µM | 192 µM |  | 278 µM | 
O=C(Nc1ccc(F)cc1)C(Cl)Cl | 68.4 µM |  |  |  | 
O=C(Nc1cccc(S(=O)(=O)c2cccc(NC(=O)C(Cl)Cl)c2)c1)C(Cl)Cl | 5.89 µM | 15.9 µM | 198 µM | 24 µM | 
N#Cc1cccc(NC(=O)C(Cl)Cl)c1 | 66.5 µM | 48.4 µM |  | 60.9 µM | 
Cc1ccc(NC(=O)C(Cl)Cl)cc1 | 48.9 µM |  |  |  | 
O=C(Nc1ccc(S(=O)(=O)C(F)(F)F)cc1)C(Cl)Cl | 8.5 µM | 72.8 µM | 146 µM | 9.71 µM | 
O=C(Nc1ccccc1NC(=O)C(Cl)Cl)C(Cl)Cl | 131 µM |  |  |  | 
COc1cccc(NC(=O)C(Cl)Cl)c1 | 25.8 µM | 54.8 µM | 179 µM | 57.7 µM | 
O=C(Nc1ccccc1F)C(Cl)Cl | 87.5 µM |  |  |  | 

SMILES | IC50 [1] | IC50 [2] | IC50 [4] | IC50 [5] | other results
Cc1cccc(NC(=O)C(Cl)Cl)c1 | 41.1 µM |  |  |  | 
O=C(Nc1ccc(Br)cc1)C(Cl)Cl | 13.7 µM | 9.77 µM |  | 21.7 µM | 
C#Cc1cccc(NC(=O)C(Cl)Cl)c1 | 11.2 µM | 4.74 µM | 172 µM | 6.26 µM | 
O=C(Nc1ccccc1[N+](=O)[O-])C(Cl)Cl | 198 µM | 194 µM |  | 253 µM | 
O=C(Nc1cc(Cl)cc(Cl)c1)C(Cl)Cl | 4.4 µM | 4.65 µM | 60.1 µM | 4.53 µM | 
O=C(Nc1cccc(SC(F)(F)F)c1)C(Cl)Cl | 14.1 µM | 6.54 µM | 123 µM | 4.84 µM | 
O=C(Nc1cc(Cl)ccc1Cl)C(Cl)Cl | 12.4 µM | 18.2 µM |  | 11.5 µM | 
O=C(Nc1cccc([N+](=O)[O-])c1)C(Cl)Cl | 18 µM | 15.7 µM | 123 µM | 44.7 µM | 
O=C(Nc1cccc(Cl)c1Cl)C(Cl)Cl |  | 180 µM |  | 217 µM | 
O=C(Nc1ccc(Cl)c(Cl)c1)C(Cl)Cl | 5.09 µM | 7.37 µM | 177 µM | 7.05 µM | 
O=C(Nc1cccc(Br)c1)C(Cl)Cl | 7.8 µM | 7.72 µM | 95.3 µM | 8.18 µM | 
O=C(Nc1ccccc1Br)C(Cl)Cl | 37 µM | 38.2 µM |  | 67.9 µM | 
O=C(Nc1cccc(S(=O)(=O)C(F)(F)F)c1)C(Cl)Cl | 6.53 µM | 9.01 µM | 64 µM | 20.6 µM | 
O=C(Nc1cccc(I)c1)C(Cl)Cl | 4.76 µM | 5.39 µM | 58.8 µM | 5.25 µM | Activity [6]: 15.2%; Activity [7]: 9.2%; Activity [8]: 10.8%; Activity [9]: 10.6%; Activity [10]: 8.7%; Activity [11]: 7.8%; Activity [12]: 20.3%; Activity [13]: 19.3%; Activity [14]: 8.6%; Activity [15]: 35.6%; Activity [16]: 22.6%; Activity [17]: 17.6%; LD50 at 336 h [3]: 1120 mg/kg
O=C(Nc1ccc(Cl)cc1)C(Cl)Cl | 20.4 µM | 49.6 µM |  | 60.8 µM | 
O=C(Nc1ccccc1)C(Cl)Cl | 130 µM |  |  |  | 
